Experimental findings from ChEMBL document CHEMBL4354797, “Novel Pyrazolo[4,3- d]pyrimidine as Potent and Orally Active Inducible Nitric Oxide Synthase (iNOS) Dimerization Inhibitor with Efficacy in Rheumatoid Arthritis Mouse Model” (J Med Chem, 2019) are described below.

By inhibition is commonly meant how much of the control response was suppressed. For orientation: pIC50 means the IC50 on a negative log10 scale, so that one unit is a factor of ten.

Data set [1] relates to RAW264.7. The data set is described as follows: Antiinflammatory activity in mouse RAW264.7 cells assessed as inhibition of LPS-induced NO production at 10 uM preincubated for 1 hr followed by LPS addition and measured after 24 hrs by Griess reagent-based assay relative to control. Format: functional. Put shortly:
(§1)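 RAW 264.7 cells pretreated with compound for 1 h, then LPS 1 µg/mL for 24 h. Single-point inhibition at 10 µM. IC50 by regression of inhibition over several concentrations. At least three independent experiments.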

Data set [2] has as its target T1, Nitric oxide synthase, inducible (Mus musculus, UniProt P29477).
T1 sequence (P29477 whole entry): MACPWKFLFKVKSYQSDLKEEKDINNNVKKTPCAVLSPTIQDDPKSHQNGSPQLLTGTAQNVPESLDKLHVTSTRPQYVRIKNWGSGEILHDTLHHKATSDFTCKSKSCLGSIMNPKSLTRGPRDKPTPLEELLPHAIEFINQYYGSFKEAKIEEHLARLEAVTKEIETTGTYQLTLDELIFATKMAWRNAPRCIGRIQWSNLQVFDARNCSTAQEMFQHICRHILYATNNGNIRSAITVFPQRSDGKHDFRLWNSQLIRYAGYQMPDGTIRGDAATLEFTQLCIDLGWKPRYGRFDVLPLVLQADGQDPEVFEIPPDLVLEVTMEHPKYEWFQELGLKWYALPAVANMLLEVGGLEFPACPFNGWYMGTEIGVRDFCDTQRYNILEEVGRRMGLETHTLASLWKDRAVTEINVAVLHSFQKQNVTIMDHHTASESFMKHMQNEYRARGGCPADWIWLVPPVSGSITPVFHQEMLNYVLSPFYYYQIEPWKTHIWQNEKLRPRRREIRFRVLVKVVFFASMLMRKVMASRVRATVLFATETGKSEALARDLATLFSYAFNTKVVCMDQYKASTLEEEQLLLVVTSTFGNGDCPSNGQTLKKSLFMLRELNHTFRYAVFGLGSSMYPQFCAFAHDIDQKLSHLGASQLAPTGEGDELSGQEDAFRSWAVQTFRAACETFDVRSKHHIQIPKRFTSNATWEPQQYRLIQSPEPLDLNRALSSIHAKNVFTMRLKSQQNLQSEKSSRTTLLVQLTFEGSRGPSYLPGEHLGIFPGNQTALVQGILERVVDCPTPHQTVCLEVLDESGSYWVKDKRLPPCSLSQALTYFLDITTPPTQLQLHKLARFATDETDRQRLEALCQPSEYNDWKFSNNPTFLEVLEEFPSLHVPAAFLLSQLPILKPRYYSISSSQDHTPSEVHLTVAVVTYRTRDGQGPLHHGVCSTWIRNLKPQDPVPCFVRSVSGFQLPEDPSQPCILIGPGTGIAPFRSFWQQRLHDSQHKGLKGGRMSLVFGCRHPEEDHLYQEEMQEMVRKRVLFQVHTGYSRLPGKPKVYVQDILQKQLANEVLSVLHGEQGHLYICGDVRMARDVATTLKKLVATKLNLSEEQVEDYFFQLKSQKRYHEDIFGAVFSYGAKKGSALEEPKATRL
The data set is described as follows: Inhibition of iNOS in LPS-stimulated mouse RAW 264.7 cells preincubated for 1 hr followed by LPS-stimulation and measured after 6 hrs by fluorescence based assay. Conditions: read-out: IC50. An outline of the steps: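 Inhibition calculated relative to LPS-stimulated and unstimulated controls. IC50 obtained by regression of inhibition rates at several concentrations. Indomethacin served as positive control.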

In data set [3] the test system is RAW264.7. Put plainly: Antiinflammatory activity in mouse RAW264.7 cells assessed as inhibition of LPS-induced NO production preincubated for 1 hr followed by LPS addition and measured after 24 hrs by Griess reagent-based assay. Conditions: Mus musculus, RAW264.7; read-out: IC50. The data set is classed as functional, cell-based. Put shortly: as §1
For orientation: Griess reagent forms a coloured azo dye with nitrite.

Data set [4] deals with RAW264.7. Put plainly: Cytotoxicity against mouse RAW264.7 cells assessed as reduction in cell viability. Format: cell-based.
The subject of data set [5] is RAW264.7. The data set is described as follows: Cytotoxicity against LPS-induced mouse RAW264.7 cells assessed as reduction in cell viability. Format: cell-based.
The target in data set [6] is T2, Nitric oxide synthase, inducible (Mus musculus) (UniProt P29477).
T2 sequence (whole entry): T1 sequence (P29477 whole entry)
The data set is described as follows: Potency index, ratio of indomethacin IC50 to compound IC50 for inhibition of iNOS in LPS-stimulated mouse RAW264.7 cells. The data set is classed as cell-based.

For data set [7], the system named is RAW264.7. The data set is described as follows: Inhibition of iNOS expression in LPS-induced mouse RAW264.7 cells at 1 to 4 uM preincubated for 1 hr followed by LPS-stimulation by Western blot analysis. The data set is classed as functional, cell-based. An outline of the steps:
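RAW 264.7 cells pretreated with the indicated compound concentrations for 1 h, then LPS 1 µg/mL for 24 h. iNOS protein assessed by Western blot on 8% SDS-PAGE, with β-actin as loading control. At least three independent experiments, each in duplicate.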
Background: A western blot detects proteins with antibodies after separation by electrophoresis.

Data set [8] concerns the target T2, Nitric oxide synthase, inducible (Mus musculus). The data set is described as follows: Inhibition of iNOS dimerization in LPS-induced mouse RAW264.7 cells at 1 to 4 uM preincubated for 1 hr followed by LPS-stimulation and measured after 24 hrs by immunoblot analysis. Format: cell-based.
For data set [9], the system named is Rattus norvegicus. Put plainly: Antiarthritic activity in CFA-induced Sprague-Dawley rat arthritic model assessed as inhibition of hind paw swelling at 40 mg/kg, ig administered daily for 28 days starting from 14 days post-immunization and measured on day 30. The data set is classed as functional, organism-based. Put shortly:
(§2)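 Rat adjuvant-induced arthritis. Test agent given intragastrically once daily from day 14 to 28 after adjuvant immunization (40 or 80 mg/kg). Aspirin 50 mg/kg intragastric was the positive control. Hind paw swelling and arthritis index measured every 3 days, with body weight tracked; day 30 also reported. n=5 per group, mean±s.d., Tukey's test.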

Data set [10] is described as follows: Toxicity in Sprague-Dawley rat model of CFA-induced arthritis assessed as reduction in body weight loss at 40 to 80 mg/kg, ig administered daily for 28 days starting from 14 days post-immunization and measured on day 30. The data set is classed as organism-based. As to conditions: in vivo, po. Put shortly:
as §2

Data set [11] has as its system Rattus norvegicus. The data set is described as follows: Antiarthritic activity in Sprague-Dawley rat model of arthritis assessed as decrease in CFA-induced synovial hyperplasia at 40 and 80 mg/kg, ig administered daily for 28 days starting from 14 days post-immunization and measured every 3 days by H and E staining based histopathological analysis. The data set is classed as functional, organism-based. Put shortly:
(§3)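 Knee joints of adjuvant-arthritic rats were taken after intragastric dosing once daily, days 14–28 post-immunization (test agent 40 or 80 mg/kg; aspirin 50 mg/kg). Sections stained with H&E were scored by microscopy for synovial hyperplasia, inflammatory cell infiltration and bone/cartilage destruction, against normal and untreated arthritic rats.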

In data set [12] the test system is Rattus norvegicus. Put plainly: Antiarthritic activity in Sprague-Dawley rat model of arthritis assessed as inhibition of CFA-induced inflammatory cell infiltration at 40 and 80 mg/kg, ig administered daily for 28 days starting from 14 days post-immunization and measured every 3 days by H and E staining based histopathological analysis. The data set is classed as functional, organism-based. An outline of the steps: as §3

In data set [13] the test system is Rattus norvegicus. Put plainly: Antiarthritic activity in Sprague-Dawley rat model of arthritis assessed as inhibition of CFA-induced cartilage destruction at 80 mg/kg, ig administered daily for 28 days starting from 14 days post-immunization and measured every 3 days by H and E staining based histopathological analysis. The data set is classed as functional, organism-based. Put shortly: as §3

The test system of data set [14] is Rattus norvegicus. Put plainly: Antiinflammatory activity in ig dosed CFA-induced Sprague-Dawley rat model of arthritis assessed as reduction in NO level in serum administered daily for 28 days starting from 14 days post-immunization. Format: functional, organism-based. An outline of the steps: (§4)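 Serum NO, TNF-α, IL-1β and IL-6 measured in adjuvant-arthritic rats given intragastric dosing once daily, days 14–28 after immunization (test agent 40 or 80 mg/kg; aspirin 50 mg/kg), compared with untreated arthritic and normal rats. n=5 per group, mean±s.d.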

Data set [15] relates to Rattus norvegicus. The data set is described as follows: Antiinflammatory activity in ig dosed CFA-induced Sprague-Dawley rat model of arthritis assessed as reduction in TNF-alpha level in serum administered daily for 28 days starting from 14 days post-immunization. Format: functional, organism-based. An outline of the steps: as §4
Data set [16] relates to Rattus norvegicus. The data set is described as follows: Antiinflammatory activity in ig dosed CFA-induced Sprague-Dawley rat model of arthritis assessed as reduction in IL-1beta level in serum administered daily for 28 days starting from 14 days post-immunization. The data set is classed as functional, organism-based. An outline of the steps: as §4
Data set [17] has as its system Rattus norvegicus. The data set is described as follows: Antiinflammatory activity in ig dosed CFA-induced Sprague-Dawley rat model of arthritis assessed as reduction in IL-6 level in serum administered daily for 28 days starting from 14 days post-immunization. The data set is classed as functional, organism-based. An outline of the steps:
as §4

Data set [18] relates to Rattus norvegicus. The data set is described as follows: Antiarthritic activity in Sprague-Dawley rat model of arthritis assessed as effect on CFA-induced synovial hyperplasia at 50 mg/kg, ig administered daily for 28 days starting from 14 days post-immunization and measured every 3 days by H and E staining based histopathological analysis. Format: functional, organism-based. Put shortly:
as §3

Data set [19] has as its system Rattus norvegicus. The data set is described as follows: Antiarthritic activity in Sprague-Dawley rat model of arthritis assessed as inhibition of CFA-induced inflammatory cell infiltration at 50 mg/kg, ig administered daily for 28 days starting from 14 days post-immunization and measured every 3 days by H and E staining based histopathological analysis. Format: functional, organism-based. An outline of the steps: as §3

In data set [20] the test system is Rattus norvegicus. Put plainly: Antiarthritic activity in Sprague-Dawley rat model of arthritis assessed as inhibition of CFA-induced cartilage destruction at 50 mg/kg, ig administered daily for 28 days starting from 14 days post-immunization and measured every 3 days by H and E staining based histopathological analysis. Format: functional, organism-based. Put shortly: as §3

Data set [21] deals with Rattus norvegicus. Put plainly: Antiinflammatory activity in CFA-induced Sprague-Dawley rat model of arthritis assessed as reduction in NO level in serum at 50 mg/kg, ig administered daily for 28 days starting from 14 days post-immunization. The data set is classed as functional, organism-based. Put shortly:
as §4

Data set [22] deals with Rattus norvegicus. The data set is described as follows: Antiinflammatory activity in CFA-induced Sprague-Dawley rat model of arthritis assessed as reduction in TNF-alpha level in serum at 50 mg/kg, ig administered daily for 28 days starting from 14 days post-immunization. Format: functional, organism-based. Put shortly: as §4
Data set [23] concerns Rattus norvegicus. The data set is described as follows: Antiinflammatory activity in CFA-induced Sprague-Dawley rat model of arthritis assessed as reduction in IL-1beta level in serum at 50 mg/kg, ig administered daily for 28 days starting from 14 days post-immunization. Format: functional, organism-based. An outline of the steps: as §4
The test system of data set [24] is Rattus norvegicus. The data set is described as follows: Antiinflammatory activity in CFA-induced Sprague-Dawley rat model of arthritis assessed as reduction in IL-6 level in serum at 50 mg/kg, ig administered daily for 28 days starting from 14 days post-immunization. Format: functional, organism-based. An outline of the steps:
as §4

For data set [25], the system named is Rattus norvegicus. Put plainly: Antiarthritic activity in CFA-induced Sprague-Dawley rat arthritic model assessed as inhibition of hind paw swelling at 50 mg/kg, ig administered daily for 28 days starting from 14 days post-immunization and measured on day 30. The data set is classed as functional, organism-based. Put shortly:
as §2

pIC50: −log10 of the molar value. Activity calls are given as the source filed them. No cut-off for these calls is given here.

With `CCCc1nn(C)c2c(NC(C)C)nc(/C=C/c3cc(OC)c(OC)c(OC)c3)nc12`, the inhibition at 10 µM with RAW264.7 [1] stood at 90.4%. The pIC50 was 5.95 in [2], 5.50 in the data set with RAW264.7 [3], under 4.30 with RAW264.7 [4] and under 4.30 in the data set with RAW264.7 [5]. The Ratio IC50 in data set [6] turned out to be 22. In addition, the inhibition entry in the data set with RAW264.7 [7] was “inactive”. The inhibition entry (in data set [8]; with Rattus norvegicus [9]) was “Active” throughout. The Activity result in data set [10] is “Non-Toxic”; in the data set on Rattus norvegicus [14], “Dose-dependent effect”; with Rattus norvegicus [15] it was “Dose-dependent effect”; in the data set with Rattus norvegicus [16], “Dose-dependent effect”; with Rattus norvegicus [17], “Dose-dependent effect”. The result in the data set on Rattus norvegicus [11], in the data set with Rattus norvegicus [12] and in the data set on Rattus norvegicus [13] was Active.

`CC(=O)Oc1ccccc1C(=O)O`: the outcome in the data set with Rattus norvegicus [18], in the data set on Rattus norvegicus [19], in the data set with Rattus norvegicus [20], in the data set on Rattus norvegicus [21], in the data set with Rattus norvegicus [22] and in the data set with Rattus norvegicus [23] was Active. Further, the outcome with Rattus norvegicus [24] and with Rattus norvegicus [25] was Active.
